For data set [1], the target named is T1, P2X purinoceptor 7 (Homo sapiens) (UniProt Q99572).
T1 sequence (whole entry): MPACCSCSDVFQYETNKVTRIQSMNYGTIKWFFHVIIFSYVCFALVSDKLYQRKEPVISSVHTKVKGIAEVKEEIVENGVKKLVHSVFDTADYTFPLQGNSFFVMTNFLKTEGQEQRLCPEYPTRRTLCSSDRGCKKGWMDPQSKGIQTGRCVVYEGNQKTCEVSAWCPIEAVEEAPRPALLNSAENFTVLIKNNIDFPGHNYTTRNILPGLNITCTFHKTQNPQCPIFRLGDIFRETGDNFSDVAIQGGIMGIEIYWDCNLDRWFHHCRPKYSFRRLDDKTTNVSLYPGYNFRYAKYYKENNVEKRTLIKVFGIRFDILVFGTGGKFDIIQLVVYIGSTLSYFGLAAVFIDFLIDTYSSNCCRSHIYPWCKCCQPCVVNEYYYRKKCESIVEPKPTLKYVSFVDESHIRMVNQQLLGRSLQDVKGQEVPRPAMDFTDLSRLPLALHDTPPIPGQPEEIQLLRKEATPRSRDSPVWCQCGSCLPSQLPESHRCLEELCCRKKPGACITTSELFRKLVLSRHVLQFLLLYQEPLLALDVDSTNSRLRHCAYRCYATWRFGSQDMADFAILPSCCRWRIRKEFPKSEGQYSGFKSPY
The data set is described as follows: Antagonist activity at P2X7R in human THP1 cells assessed as inhibition of LPS and BzATP-induced ROS production at 10^-5 mol/L pretreated with compound followed by LPS/BzATP addition and measured up to 5 hrs by kinetic chemiluminescence based fluorometric analysis. The format is cell-based. Particulars: THP-1. In short, it runs like this:
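PMA-differentiated THP-1 macrophages (10^5 cells) in RPMI 1640 + 10% FBS pretreated with antagonist at 10^-5 mol/L, then LPS 10 μmol/L plus BzATP 70 μmol/L at 37 °C, 5% CO2; horseradish peroxidase (50 μg/mL) and luminol (50 μM) mixture added, chemiluminescence read on a fluorometer; cell-free H2O2 serves as positive control.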

For data set [2], the target named is T1, P2X purinoceptor 7 (Homo sapiens). Briefly: Antagonist activity at P2X7 receptor in human THP-1 cells assessed as inhibition of LPS and BzATP-induced IL-1beta production at 10^-6 mol/L pretreated with compound followed by LPS/BzATP addition and measured after 2 to 6 hrs by ELISA. The format is cell-based. Particulars: TDE = time-dependent effect. In short, it runs like this: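 PMA (100nM)-differentiated THP-1 macrophages (RPMI 1640, 10% FCS), 10^6 cells, pretreated with antagonist at […], then challenged with LPS 10 μmol/L and BzATP 70 μmol/L at 37 °C, 5% CO2; IL1β measured by ELISA, including the 6 h point; mean ± SD, P<0.05 significant.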
(An ELISA detects its analyte on a solid surface through an enzyme-linked reagent.)

Data set [3] shares this target. The data set is described as follows: Antagonist activity at P2X7 receptor in human THP-1 cells assessed as inhibition of LPS and BzATP-induced IL-1beta production at 10^-5 mol/L pretreated with compound followed by LPS/BzATP addition and measured after 2 to 6 hrs by ELISA. Format: cell-based. The gist of the method: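 THP-1 monocytes grown in RPMI 1640 + 10% FCS, differentiated to macrophages with PMA (100nM); 10^6 cells pretreated with antagonist at 10^-5 mol/L, then exposed to LPS 10 μmol/L plus BzATP 70 μmol/L at 37 °C, 5% CO2; IL1β quantified by ELISA in samples at 2, 4 and 6 h; mean ± SD, significance P<0.05.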

The target of the next data set is T2, P2X purinoceptor 7 (Homo sapiens, UniProt Q99572).
T2 sequence (Q99572 whole entry): T1 sequence (whole entry)
Briefly: Displacement of [3H]-A804598 from human P2X7 expressed in human HEK293 cell membrane incubated for 1 hr by microplate scintillation counting method. The format is cell membranes. (In general: In a radioligand displacement assay an active substance lowers the binding of a labelled ligand.)

Data set [4] has as its target T1, P2X purinoceptor 7 (Homo sapiens). Briefly: Inhibition of human P2X7 expressed in human HEK293 cells assessed as reduction in BzATP-stimulated TO-PRO-3 incorporation at 10 uM preincubated with compound and TO-PRO-3 for 15 mins prior to BzATP addition and measured after 1 hr by Fluo-3AM dye based flow cytometry relative to control. The format is cell-based. The gist of the method: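 HEK-293 cells overexpressing human P2RX7 loaded with Fluo-3 AM, then incubated with TO-PRO-3 (large pore uptake) and propidium iodide (viability) plus compound (10⁻⁵ M single point) for 15 min before BzATP 100 µM. After 1 h, flow cytometry; percentage of Fluo-3/TO-PRO-3 double-positive cells calculated. Mean of n ≥ 2 with positive control.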
Background: In flow cytometry, cells or beads pass a laser one at a time.

For data set [5] the target is unchanged. Briefly: Antagonist activity at P2X7R in human THP1 cells assessed as inhibition of LPS and BzATP-induced cell death at 10^-6 mol/L pretreated with compound followed by LPS/BzATP addition and measured after 6 hrs by sytox green dye based flow cytometry. Particulars: THP-1.
Another data set deals with HEK293. Briefly: Cytotoxicity against human HEK293 cells assessed as reduction in cell viability at 10^-5 mol/L incubated for 72 hrs. As to conditions: hek293, 72 h, 10 µM. Format: cell-based. In short, it runs like this: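 Wild-type and P2RX7-transfected HEK293 cells exposed to compound for 72 hours; viability compared against untreated control.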
The target in data set [6] is T3, P2X purinoceptor 1 (Homo sapiens) (UniProt P51575).
T3 sequence (whole entry): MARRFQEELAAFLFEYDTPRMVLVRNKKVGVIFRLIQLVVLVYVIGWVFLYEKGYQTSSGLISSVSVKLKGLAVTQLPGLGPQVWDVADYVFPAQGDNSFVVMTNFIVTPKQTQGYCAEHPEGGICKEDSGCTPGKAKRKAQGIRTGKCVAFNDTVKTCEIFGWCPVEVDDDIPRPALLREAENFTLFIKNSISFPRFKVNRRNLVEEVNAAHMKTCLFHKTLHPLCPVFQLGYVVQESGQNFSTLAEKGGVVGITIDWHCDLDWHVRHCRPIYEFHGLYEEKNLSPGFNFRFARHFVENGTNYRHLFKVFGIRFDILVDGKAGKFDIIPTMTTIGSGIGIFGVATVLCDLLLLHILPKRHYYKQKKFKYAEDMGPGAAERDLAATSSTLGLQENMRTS
The data set is described as follows: Antagonist activity at P2X1 receptor in human platelet assessed as inhibition of thrombin-induced platelet aggregation at 10 '-5 to 10^-6 mol/L pretreated with compound and LPS/BzATP for 10 mins followed by thrombin addition and measured for 8 mins by aggregometry analysis. Format: cell-based.

A short description of data set [7]: Solubility of compound in saline at 1mg/ml. The format is physicochemical. As to conditions: buffer.
The nature of data set [8]: Metabolic stability in human liver microsomes assessed as intrinsic clearance at 0.2 mg/ml incubated for 60 mins by UPLC/MS-MS analysis. The format is ADME, Microsome. As to conditions: read-out: CLH.
Data set [9] can be described thus: Metabolic stability in human liver microsomes assessed as half life at 0.2 mg/ml incubated for 60 mins by UPLC/MS-MS analysis. Format: ADME, Microsome.
Data set [10] is described as follows: Drug metabolism in mouse measured after 40 mins. The format is ADME. As to conditions: read-out: Drug metabolism.
The nature of data set [11]: Metabolic stability in human hepatocytes. Format: ADME, cell-based, Hepatocyte.

The structures appear in SMILES notation. Calls of active or inactive are those of the source.

The term inhibition denotes the change of the read-out against control, counted positive when it falls. The term IC50 denotes the point on the concentration scale where inhibition reaches its midpoint. A lower IC50 goes with higher potency. Broadly, the Ki is a dissociation constant, usually derived from enzyme kinetics or from competition with a known ligand. Usually half-life stands for the time needed for the level to fall by half in the phase considered.

As to `O=C(NCc1ccc(Cl)cc1Cl)[C@@H]1CCC(=O)N1c1cccs1`, the inhibition result in data set [1] and in [3] was “Active” each time. Moreover, the inhibition entry in data set [2] was “Tde”; in data set [4], 98%. Moreover, at P2X purinoceptor 7, the concentration for half-maximal inhibition (IC50) stood at 720 nM. The molecule also returned a Ki on P2X purinoceptor 7 of 147 nM. Besides, the inhibition entry in data set [5] was “inactive”. Moreover, in the data set with HEK293, the Activity entry is recorded as “Non-Toxic”. Also, the result in data set [6] was inactive. The solubility result in data set [7] is listed as “Insoluble”. The microsomal CLint in data set [8] was found to be 1070 µL/min/mg. The half-life in data set [9] is 1.5 min. The metabolised at 40 min in data set [10] was 100%. The Stability entry in data set [11] is recorded as “Unstable”.

As to `O=C(NCc1ccc(Cl)cc1Cl)[C@@H]1CCC(=O)N1c1ccsc1`, the inhibition result in data set [1] and in [3] was “Active” throughout. Also, the values for the inhibition entry in data set [2] and in data set [4] were “Tde” and 78%, respectively. Besides, the IC50 on P2X purinoceptor 7 turned out to be 1250 nM. Also, at P2X purinoceptor 7, the Ki amounted to 256 nM. Also, in [5], the inhibition entry was “inactive”. Besides, the Activity entry with HEK293 is given as “Non-Toxic”. For the same molecule, the result in [6] was inactive. For the same molecule, the solubility entry in [7] was “Insoluble”. The microsomal CLint in data set [8] came out at 762 µL/min/mg. Also, in data set [9], the half-life worked out at 2.5 min. In addition, the metabolised at 40 min in data set [10] was 99.9%. Moreover, the Stability entry in [11] was “Unstable”.

For the origin of these results see ChEMBL document CHEMBL4627246, “Pyroglutamide-Based P2X7 Receptor Antagonists Targeting Inflammatory Bowel Disease” (J Med Chem, 2020).
